# Assay results taken from ChEMBL document CHEMBL3997766, “Synthesis and pre-clinical studies of new amino-acid ester thiazolide prodrugs” (Eur J Med Chem, 2017).
# Tests used:
# Canis familiaris [1] = experiment: Toxicity in Beagle dog up to 25 mg/kg, po administered as gelatin capsule once daily for 28 days measured on day 29; assay type: organism-based, Canis lupus familiaris; conditions: in vivo, 672 h
# Method in brief: (§1)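 Sub-acute study in Beagle dogs dosed orally by gelatin capsule at 5, 15 and 25 mg/kg once a day for 28 consecutive days.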
# Plasma [2] = experiment: Drug metabolism in Sprague-Dawley rat assessed as tizoxanide-glucuronide formation in plasma at 30 mg/kg, po administered as single dose measured after 5 mins; assay type: ADME, organism-based; conditions: in vivo
# Method in brief: (§2)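 Plasma tizoxanide and tizoxanide glucuronide were measured and PK parameters derived. AUCs were dose-corrected to 30 mg/kg for bioavailability.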
# Canis familiaris [3] = experiment: Toxicity in Beagle dog assessed as early death at 5 to 25 mg/kg, po administered as gelatin capsule once daily for 28 days measured on day 29; assay type: organism-based, Canis lupus familiaris; conditions: in vivo, 672 h
# Method in brief: (§3)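 Sub-acute study in Beagle dogs: 5, 15 or 25 mg/kg/day given orally in a single gelatin capsule once a day for 28 consecutive days to assess systemic exposure and toxicity, with NOAEL determination.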
# Rattus norvegicus [4] = experiment: Toxicity in Sprague-Dawley rat assessed as decrease in serum total albumin level at 75 mg/kg administered as oral gavage qd for 28 consecutive days followed by 2 weeks recovery period measured on day 43; assay type: organism-based; conditions: in vivo, 336 h
# Method in brief: (§4)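 Sub-acute study in Sprague-Dawley rats dosed orally with a suspension at 10, 30 and 75 mg/kg once daily for 28 consecutive days. Four groups of up to 30 rats each (15M/15F).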
# Rattus norvegicus [5] = experiment: Neurotoxicity in Sprague-Dawley rat at 100 to 300 mg/kg, po administered via gavage as single dose after 4 to 24 hrs; assay type: toxicity, organism-based; conditions: in vivo
# Method in brief: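 CNS safety study in rats: single oral-gavage doses of 100, 300 or 1000 mg/kg to 3 groups of 10 (5M/5F), with an untreated control group. Clinical signs (activity, abdominal tone, breathing, tremors, pain response) were recorded at 4 and 24 h after dosing, and mortality was noted.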
# Rattus norvegicus [6] = experiment: Toxicity in Sprague-Dawley rat at 10 to 75 mg/kg administered as oral gavage qd for 28 consecutive days by ophthalmoscopic method; assay type: organism-based; conditions: in vivo
# Method in brief: (§5)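 Sub-acute study in Sprague-Dawley rats: 10, 30 or 75 mg/kg given orally once a day for 28 consecutive days as a yellow suspension. There were 4 groups of up to 30 rats each (15M/15F), including a control. Body weight, clinical observations and terminal findings were assessed.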
# Rattus norvegicus [7] = experiment: AUC (0 to t) in Sprague-Dawley rat assessed as Tizoxanide level in plasma at 6 mg/kg, iv administered as single dose; assay type: ADME, organism-based; conditions: in vivo; method in brief: as §2
# Canis familiaris [8] = experiment: Toxicity in Beagle dog at 5 to 75 mg/kg, po administered as gelatin capsule qd for 28 consecutive days; assay type: organism-based, Canis lupus familiaris; conditions: in vivo
# Rattus norvegicus [9] = experiment: Cmax in Sprague-Dawley rat assessed as Tizoxanide level in plasma at 30 mg/kg, po administered as single dose; assay type: ADME, organism-based; set-up: dose 30 mg/kg, route oral; conditions: in vivo
# Method in brief: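 Rats in groups of three received one compound as a single oral dose (30 mg/kg) or a single intravenous injection (6 mg/kg), with four compounds studied separately. Serial blood samples were drawn at 5, 10, 15 and 30 min and at 1, 2, 4, 8, 23 and 24 h post-dose. Plasma parent drug and metabolites were quantified and PK parameters were derived.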
# Canis familiaris [10] = experiment: Drug metabolism in Beagle dog assessed as tizoxanide-glucuronide level in plasma administered orally as gelatin capsule once daily for 28 days measured on day 1 and 29; assay type: ADME, Canis lupus familiaris; conditions: po, 672 h
# Method in brief: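 Beagle dogs received the drug orally in a single gelatin capsule at 5, 15 or 25 mg/kg once daily for 28 consecutive days in a sub-acute toxicity study assessing systemic exposure.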
# Canis familiaris [11] = experiment: Toxicity in Beagle dog assessed as emesis at 25 mg/kg, po administered as gelatin capsule once daily for 28 days measured on day 29 followed by 2 weeks recovery period measured on day 43; assay type: organism-based, Canis lupus familiaris; conditions: in vivo; method in brief: as §1
# Rattus norvegicus [12] = experiment: Toxicity in Sprague-Dawley rat assessed as decrease in serum total protein level at 75 mg/kg administered as oral gavage qd for 28 consecutive days followed by 2 weeks recovery period measured on day 43; assay type: organism-based; conditions: in vivo, 336 h; method in brief: as §4
# Canis familiaris [13] = experiment: Toxicity in Beagle dog assessed as early death at 5 to 25 mg/kg, po administered as gelatin capsule once daily for 28 days followed by 2 weeks recovery period measured on day 43; assay type: organism-based, Canis lupus familiaris; conditions: in vivo; method in brief: as §3
# Rattus norvegicus [14] = experiment: Toxicity in Sprague-Dawley rat assessed as effect on respiratory rate by measuring breaths per minute at 100 to 1000 mg/kg administered as single dose via oral gavage; assay type: organism-based; conditions: in vivo
# Method in brief: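 Respiratory safety study: conscious rats, 3 groups of 6 (3M/3F), given single oral-gavage doses of 100, 300 or 1000 mg/kg, with an untreated control group. Respiratory rate (breaths per minute), tidal volume and minute volume were recorded, and mortality was noted.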
# Rattus norvegicus [15] = experiment: Toxicity in Sprague-Dawley rat assessed as eosinophilic cytoplasmic bodies in epithelial cells of duodenum at 75 mg/kg administered as oral gavage qd for 28 consecutive days measured on day 29 by microscopic method; assay type: organism-based; conditions: in vivo; method in brief: as §4
# Rattus norvegicus [16] = experiment: Toxicity in Sprague-Dawley rat administered via oral gavage qd for 28 consecutive days; conditions: in vivo; method in brief: as §5
# Rattus norvegicus [17] = experiment: Toxicity in Sprague-Dawley rat assessed as erosions in stomach at 75 mg/kg administered as oral gavage qd for 28 consecutive days followed by 2 weeks recovery period by microscopic method; assay type: organism-based; conditions: in vivo, 336 h; method in brief: as §4
# Rattus norvegicus [18] = experiment: AUC (0 to t) in male Sprague-Dawley rat assessed as Tizoxanide-glucuronide level in plasma at 6 mg/kg, iv administered as single dose; assay type: ADME, organism-based; conditions: in vivo; method in brief: as §2
# Canis familiaris [19] = experiment: Toxicity in Beagle dog assessed as change in food consumption up to 25 mg/kg, po administered as gelatin capsule once daily for 28 days; assay type: organism-based, Canis lupus familiaris; conditions: in vivo, 672 h; method in brief: as §1
# Rattus norvegicus [20] = experiment: Neurotoxicity in Sprague-Dawley rat assessed as labored breathing at 1000 mg/kg administered as single dose via oral gavage after 4 to 24 hrs; assay type: toxicity, organism-based; conditions: in vivo
# Method in brief: (§6)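 Three groups of 10 rats (5M/5F) received a single dose by oral gavage of 100, 300 or 1000 mg/kg, and an untreated group served as control. Clinical signs of CNS effects were recorded at 4 and 24 h after treatment.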
# Rattus norvegicus [21] = experiment: Neurotoxicity in Sprague-Dawley rat assessed as tremors at 1000 mg/kg administered as single dose via oral gavage after 4 to 24 hrs; assay type: toxicity, organism-based; conditions: in vivo; method in brief: as §6
# Rattus norvegicus [22] = experiment: AUC (0 to t) in Sprague-Dawley rat assessed as Tizoxanide level at 30 mg/kg, po administered as single dose; assay type: ADME, organism-based; conditions: in vivo; method in brief: as §2
# Rattus norvegicus [23] = experiment: Toxicity in Sprague-Dawley rat assessed as increase in serum chloride level at 30 mg/kg administered as oral gavage qd for 28 consecutive days followed by 2 weeks recovery period measured on day 43; assay type: organism-based; conditions: in vivo, 336 h; method in brief: as §4
# Rattus norvegicus [24] = experiment: Tmax in Sprague-Dawley rat assessed as Tizoxanide level in plasma at 28 mg/kg, po; assay type: ADME, organism-based; conditions: in vivo
# Method in brief: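 Rats in groups of three got a single oral dose (30 mg/kg) or a single intravenous injection (6 mg/kg). Serial blood samples were taken at 5, 10, 15 and 30 min and at 1, 2, 4, 8, 23 and 24 h post-dose for plasma drug and glucuronide levels. Bioavailability came from oral versus intravenous AUC after dose correction to 30 mg/kg.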
# Rattus norvegicus [25] = experiment: Toxicity in Sprague-Dawley rat assessed as increase in liver to body weight ratio at 75 mg/kg administered as oral gavage qd for 28 consecutive days measured on day 29; assay type: organism-based; conditions: in vivo; method in brief: as §4
# Plasma [26] = experiment: Drug metabolism in Sprague-Dawley rat assessed as tizoxanide level in plasma administered via oral gavage qd for 28 consecutive days; assay type: ADME
# Method in brief: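 In a sub-acute study, Sprague-Dawley rats were dosed once daily for 28 consecutive days at 10, 30 or 75 mg/kg, given as a yellow suspension. There were four groups of up to 30 rats each (15M/15F) to assess systemic exposure.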
smiles,measurement,setting,value
CC(C)(C)[C@H](N)C(=O)Oc1ccccc1C(=O)Nc1ncc([N+](=O)[O-])s1.Cl,Activity,Canis familiaris [1],Non-Toxic
same,Drug metabolism,Plasma [2],Metabolite_Detected
same,Activity,Canis familiaris [3],Non-Toxic
same,Activity,Rattus norvegicus [4],Toxic
same,Activity,Rattus norvegicus [5],Non-Toxic
same,Activity,Rattus norvegicus [6],Non-Toxic
same,AUCt,Rattus norvegicus [7],5210 ng·h/mL
same,Activity,Canis familiaris [8],Non-Toxic
same,Cmax,Rattus norvegicus [9],6190 ng/mL
same,Drug metabolism,Canis familiaris [10],Dose-dependent effect
same,Activity,Canis familiaris [11],Non-Toxic
same,Activity,Rattus norvegicus [12],Toxic
same,Activity,Canis familiaris [13],Non-Toxic
same,Activity,Rattus norvegicus [14],Toxic
same,Activity,Rattus norvegicus [15],Toxic
same,NOAEL,Rattus norvegicus [16],10 mg/kg
same,Activity,Rattus norvegicus [17],Non-Toxic
same,AUCt,Rattus norvegicus [18],13600 ng·h/mL
same,Activity,Canis familiaris [19],Non-Toxic
same,Activity,Rattus norvegicus [20],Toxic
same,Activity,Rattus norvegicus [21],Toxic
same,AUCt,Rattus norvegicus [22],3120 ng·h/mL
same,Activity,Rattus norvegicus [23],Toxic
same,Tmax,Rattus norvegicus [24],5 to 15 min
same,Activity,Rattus norvegicus [25],Toxic
same,Drug metabolism,Plasma [26],Dose-dependent effect
